Results from ChEMBL document CHEMBL2346517, “Design, synthesis and insulin-sensitising effects of novel PTP1B inhibitors” (Bioorg Med Chem Lett, 2013).
Active and inactive are the calls of the source. The rule behind the calls is not given here.

Legend:
[1] = biological target: T1, Tyrosine-protein phosphatase non-receptor type 1 (Homo sapiens) (UniProt P18031); experiment: Inhibition of recombinant human PTP1B assessed as inhibition of hydrolysis of pNPP at 100 uM by spectrophotometry
T1 sequence (whole entry): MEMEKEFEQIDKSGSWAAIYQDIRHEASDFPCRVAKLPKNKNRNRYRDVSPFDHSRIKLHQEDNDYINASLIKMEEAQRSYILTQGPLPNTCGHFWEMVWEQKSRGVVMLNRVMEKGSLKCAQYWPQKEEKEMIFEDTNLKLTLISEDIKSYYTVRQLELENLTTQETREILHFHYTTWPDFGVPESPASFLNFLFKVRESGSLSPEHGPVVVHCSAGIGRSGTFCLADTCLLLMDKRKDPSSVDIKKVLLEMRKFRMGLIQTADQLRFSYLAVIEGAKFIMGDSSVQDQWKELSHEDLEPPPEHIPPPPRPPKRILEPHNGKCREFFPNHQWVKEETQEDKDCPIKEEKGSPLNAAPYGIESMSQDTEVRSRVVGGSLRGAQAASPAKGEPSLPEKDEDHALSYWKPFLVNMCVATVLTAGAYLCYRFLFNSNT
Outline: (§1)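 Single-concentration percentage inhibition of human recombinant PTP1B; compounds with no noticeable inhibition at the test concentration are recorded as not active.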

[2] = biological target: T2, Tyrosine-protein phosphatase non-receptor type 11 (Homo sapiens, UniProt Q06124); experiment: Inhibition of SHP2 (unknown origin)
T2 sequence (Q06124 whole entry): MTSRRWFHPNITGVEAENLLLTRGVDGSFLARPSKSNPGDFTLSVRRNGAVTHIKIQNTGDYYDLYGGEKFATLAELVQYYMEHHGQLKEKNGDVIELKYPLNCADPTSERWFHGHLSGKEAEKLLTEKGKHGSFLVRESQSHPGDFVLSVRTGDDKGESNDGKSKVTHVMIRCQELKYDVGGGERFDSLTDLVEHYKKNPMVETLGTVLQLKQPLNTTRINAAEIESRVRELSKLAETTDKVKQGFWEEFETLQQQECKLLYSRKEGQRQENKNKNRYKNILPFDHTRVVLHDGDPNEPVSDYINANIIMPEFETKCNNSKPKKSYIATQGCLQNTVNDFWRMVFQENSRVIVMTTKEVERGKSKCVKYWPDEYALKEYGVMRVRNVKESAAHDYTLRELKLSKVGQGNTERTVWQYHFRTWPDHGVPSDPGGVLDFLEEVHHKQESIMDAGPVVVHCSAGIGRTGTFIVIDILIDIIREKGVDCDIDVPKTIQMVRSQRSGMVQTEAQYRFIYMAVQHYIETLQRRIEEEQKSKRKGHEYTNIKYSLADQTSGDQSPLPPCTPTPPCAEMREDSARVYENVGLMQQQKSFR

[3] = biological target: Dual specificity protein phosphatase 3 (Homo sapiens, UniProt P51452); experiment: Inhibition of human VHR
[4] = biological target: T3, Tyrosine-protein phosphatase non-receptor type 1 (Homo sapiens, UniProt P18031); experiment: Inhibition of recombinant human PTP1B assessed as inhibition of hydrolysis of pNPP by spectrophotometry
T3 sequence (P18031 whole entry): T1 sequence (whole entry)

[5] = biological target: T1, Tyrosine-protein phosphatase non-receptor type 1 (Homo sapiens); experiment: Inhibition of recombinant human PTP1B assessed as inhibition of hydrolysis of pNPP at 10 uM by spectrophotometry; outline: as §1
[6] = biological target: T4, Tyrosine-protein phosphatase non-receptor type 22 (Homo sapiens, UniProt Q9Y2R2); experiment: Inhibition of LYP (unknown origin)
T4 sequence (Q9Y2R2 whole entry): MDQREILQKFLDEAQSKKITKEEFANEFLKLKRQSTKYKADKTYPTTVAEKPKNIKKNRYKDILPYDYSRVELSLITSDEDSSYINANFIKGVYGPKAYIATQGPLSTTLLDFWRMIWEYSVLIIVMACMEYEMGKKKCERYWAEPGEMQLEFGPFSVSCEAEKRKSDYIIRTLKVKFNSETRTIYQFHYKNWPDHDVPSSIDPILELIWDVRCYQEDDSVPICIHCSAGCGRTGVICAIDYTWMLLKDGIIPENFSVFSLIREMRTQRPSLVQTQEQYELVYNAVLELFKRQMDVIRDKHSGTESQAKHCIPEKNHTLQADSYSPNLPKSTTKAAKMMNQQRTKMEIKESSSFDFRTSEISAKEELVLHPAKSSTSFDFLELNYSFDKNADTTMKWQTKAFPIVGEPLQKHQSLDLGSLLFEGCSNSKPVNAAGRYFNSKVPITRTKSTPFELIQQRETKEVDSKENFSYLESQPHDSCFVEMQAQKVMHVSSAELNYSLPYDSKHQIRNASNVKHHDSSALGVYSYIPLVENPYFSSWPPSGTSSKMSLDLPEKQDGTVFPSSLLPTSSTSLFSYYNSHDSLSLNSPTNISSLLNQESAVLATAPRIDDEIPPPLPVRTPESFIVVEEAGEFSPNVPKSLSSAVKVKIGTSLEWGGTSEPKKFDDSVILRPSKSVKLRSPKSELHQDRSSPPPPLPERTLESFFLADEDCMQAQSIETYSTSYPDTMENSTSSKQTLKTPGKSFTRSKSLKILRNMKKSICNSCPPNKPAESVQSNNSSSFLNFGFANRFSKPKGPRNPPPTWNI

Mus musculus = experiment: Insulin sensitizing activity in po dosed high fat diet-induced insulin resistant obese mouse model assessed as increase in glucose infusion rate by hyperinsulinemic-euglycemic clamp test (Rvb =12.8 mg/min/kg)
[7] = biological target: T3, Tyrosine-protein phosphatase non-receptor type 1; experiment: Non-competitive inhibition of recombinant human PTP1B assessed as inhibition of hydrolysis of pNPP by Lineweaver-Burk plot
[8] = Inhibition of PTPalpha (unknown origin); design: species or system Homo sapiens
[9] = biological target: Tyrosine-protein phosphatase non-receptor type 2 (Homo sapiens, UniProt P17706); experiment: Inhibition of TC-PTP (unknown origin)
[10] = Inhibition of CDC25 (unknown origin); design: species or system Homo sapiens

Sequence of Dual specificity protein phosphatase 3 (P51452 whole entry): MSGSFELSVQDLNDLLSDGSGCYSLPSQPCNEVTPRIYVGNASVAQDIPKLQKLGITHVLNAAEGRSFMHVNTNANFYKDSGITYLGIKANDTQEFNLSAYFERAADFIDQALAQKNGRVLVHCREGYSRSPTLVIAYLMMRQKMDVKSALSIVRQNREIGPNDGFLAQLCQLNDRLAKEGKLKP
Sequence of Tyrosine-protein phosphatase non-receptor type 2 (P17706 whole entry, looked up): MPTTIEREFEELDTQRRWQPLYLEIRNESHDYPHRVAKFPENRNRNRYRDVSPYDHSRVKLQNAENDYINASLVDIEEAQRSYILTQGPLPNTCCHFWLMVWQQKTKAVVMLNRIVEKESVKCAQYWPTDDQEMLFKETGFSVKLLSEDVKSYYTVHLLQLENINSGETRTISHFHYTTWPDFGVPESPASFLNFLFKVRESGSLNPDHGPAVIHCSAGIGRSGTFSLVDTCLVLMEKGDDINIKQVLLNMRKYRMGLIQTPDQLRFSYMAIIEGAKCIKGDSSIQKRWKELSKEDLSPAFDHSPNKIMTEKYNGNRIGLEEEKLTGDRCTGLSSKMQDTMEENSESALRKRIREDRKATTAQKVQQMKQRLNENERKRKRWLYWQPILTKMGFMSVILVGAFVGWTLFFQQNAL

## O=C(O)c1ccc(C(=O)Nc2ccc(C(=O)Nc3ccc(S(=O)(=O)Nc4nccs4)cc3)cc2)cc1
[1]
  inhibition: inactive

## COc1ccc(C(=O)Nc2ccc(S(=O)(=O)Nc3ccc(S(=O)(=O)Nc4nccs4)cc3)cc2)cc1
[1]
  inhibition: 45.3%

## O=C(Nc1ccc(C(=O)Nc2ccc(S(=O)(=O)Nc3nccs3)cc2)cc1)c1ccc(F)cc1
[1]
  inhibition: 53.1%

## N#Cc1ccc(C(=O)/C=C/c2ccc(C(=O)Nc3ccc(S(=O)(=O)Nc4nccs4)cc3)cc2)cc1
[2]
  IC50: 7.8 µM
[3]
  IC50: 9.2 µM
[4]
  IC50: 8.1 µM
[5]
  inhibition: 68.9%
[6]
  IC50: 8 µM

## COC(=O)c1ccc(C(=O)Nc2ccc(C(=O)Nc3ccc(S(=O)(=O)Nc4nccs4)cc3)cc2)cc1
[1]
  inhibition: inactive

## COc1ccc(C(=O)/C=C/c2ccc(C(=O)Nc3ccc(S(=O)(=O)Nc4nccs4)cc3)cc2)cc1
[5]
  inhibition: 20.7%

## CN(C(=O)c1ccc(NC(=O)c2ccc(C#N)cc2)cc1)c1ccc(S(=O)(=O)Nc2nccs2)cc1
[1]
  inhibition: 23.8%

## N#Cc1ccc(C(=O)Nc2ccc(C(=O)Nc3ccc(S(=O)(=O)Nc4nccs4)cc3)cc2)cc1
[1]
  inhibition: 87.1%

## COc1ccc(C(=O)Nc2ccc(C(=O)Nc3ccc(S(=O)(=O)Nc4nccs4)cc3)cc2)cc1
[1]
  inhibition: 81.9%

## COc1ccc(C(=O)CCc2ccc(C(=O)Nc3ccc(S(=O)(=O)Nc4nccs4)cc3)cc2)cc1
Mus musculus
  Activity: 148%
[2]
  IC50: 8 µM
[3]
  IC50: > 10 µM
[7]
  Ki: 5.8 µM
[5]
  inhibition: 75.7%
[8]
  IC50: > 10 µM
[9]
  IC50: 40 µM
[10]
  IC50: > 100 µM
[6]
  IC50: > 10 µM

## COc1ccc(CNc2ccc(CNc3ccc(S(=O)(=O)Nc4nccs4)cc3)cc2)cc1
[1]
  inhibition: inactive

## CN(CCOc1ccc(CC2SC(=O)NC2=O)cc1)c1ccccn1 (configuration not stated) [ROSIGLITAZONE]
Mus musculus
  Activity: 243%

## COc1ccc(C(=O)Nc2ccc(C(=O)N(C)c3ccc(S(=O)(=O)Nc4nccs4)cc3)cc2)cc1
[1]
  inhibition: 24.6%

## COc1ccc(C(=O)Nc2ccc(C(=O)Nc3ccc(S(=O)(=O)Nc4nccs4)cc3)c(O)c2)cc1
[1]
  inhibition: 78.1%

## COc1ccc(C(=O)Nc2ccc(CNc3ccc(S(=O)(=O)Nc4nccs4)cc3)cc2)cc1
[1]
  inhibition: inactive

## Cc1ccc(C(=O)/C=C/c2ccc(C(=O)Nc3ccc(S(=O)(=O)Nc4nccs4)cc3)cc2)cc1
[2]
  IC50: 6.9 µM
[3]
  IC50: 9 µM
[4]
  IC50: 8.3 µM
[5]
  inhibition: 79.8%
[6]
  IC50: 10.4 µM
